In ChEMBL document CHEMBL2040816, “Design, synthesis, and structure-activity relationship studies of novel millepachine derivatives as potent antiproliferative agents” (Eur J Med Chem, 2012) one finds IC50 data, which are given here for 24 compounds.

Molecules are shown by their SMILES.

Assay type in all cases: functional, cell-based
For test [1], the system named is HepG2. The test is described as follows: Antiproliferative activity against human HepG2 cells after 24 hrs by MTT assay. To be noted: HepG2, 24 h. Summed up:
(§1)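 MTT assay. 1 × 10⁴ cells per well were plated and incubated 24 h before dye was added (20 µL of 5 mg/mL MTT in PBS per well), then incubated until a purple precipitate formed. Precipitate dissolved in 150 µL DMSO after medium removal, then absorbance read.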
For orientation: Tetrazolium assays rely on reduction of a dye to a coloured formazan, in cell work by metabolically active cells.

Test [2] relates to K562. Description: Antiproliferative activity against human K562 cells after 24 hrs by MTT assay. To be noted: K562, 24 h. Summed up:
as §1

The subject of test [3] is SK-OV-3. The test is described as follows: Antiproliferative activity against human SKOV3 cells after 24 hrs by MTT assay. Particulars: SK-OV-3, 24 h. An outline of the steps:
as §1

Test [4] deals with HCT-116. The test is described as follows: Antiproliferative activity against human HCT116 cells after 24 hrs by MTT assay. Particulars: HCT-116, 24 h. Summed up: as §1
Test [5] has as its system HT-29. Description: Antiproliferative activity against human HT-29 cells after 24 hrs by MTT assay. Particulars: HT-29, 24 h. Summed up:
as §1

For test [6], the system named is SW-620. Description: Antiproliferative activity against human SW620 cells after 24 hrs by MTT assay. Particulars: SW-620, 24 h. Summed up: as §1

As usually defined, the IC50 is the concentration at which inhibition is half-maximal. High values mean a need for much substance, low ones inhibition by little substance. Turning to `COc1ccc(/C=C/C(=O)c2ccc(OC)c3c2OC(C)(C)C=C3)cn1`, the IC50 in test [1], in test [2], in test [3], in test [4], in test [5] and in test [6] was greater than 10 µM each time.

For `COc1ccc(C(=O)/C=C/c2ccc(F)cc2)c2c1C=CC(C)(C)O2`, the IC50 in test [1], in test [2], in test [3], in test [4], in test [5] and in test [6] was greater than 10 µM each time.

In the case of `COc1ccc(C(=O)/C=C/c2ccc(Cl)c(Cl)c2)c2c1C=CC(C)(C)O2`, the IC50 in test [1] is greater than 10 µM; in test [2], 9.03 µM; in test [3], 9.94 µM; in test [4], 9.44 µM; in test [5], 7.58 µM; in test [6], 7.7 µM.

With `COc1ccc(C(=O)/C=C/c2ccccn2)c2c1C=CC(C)(C)O2`, the IC50 stood at 5.76 µM in test [1]; 5.4 µM in test [2]; 8.39 µM in test [3]; 6.63 µM in test [4]; 2.12 µM in test [5]; 5 µM in test [6].

With `COc1ccc(C(=O)/C=C/c2ccco2)c2c1C=CC(C)(C)O2`, the IC50 in test [1], in test [2], in test [3], in test [4], in test [5] and in test [6] was greater than 10 µM throughout.

For the compound `COc1ccc(C(=O)/C=C/c2ccc(N(c3ccccc3)c3ccccc3)cc2)c2c1C=CC(C)(C)O2`, the IC50 in test [1], in test [2], in test [3], in test [4], in test [5] and in test [6] was greater than 10 µM throughout.

For the compound `COc1ccc(C(=O)/C=C/c2cccc(F)c2)c2c1C=CC(C)(C)O2`, the IC50 in test [1], in test [2], in test [3], in test [4], in test [5] and in test [6] was greater than 10 µM throughout.

For `COc1ccc(C(=O)/C=C/c2ccc3ccccc3c2)c2c1C=CC(C)(C)O2`, the IC50 stood at 0.21 µM in test [1]; 3.67 µM in test [2]; 7.65 µM in test [3]; 5.82 µM in test [4]; 4.48 µM in test [5]; 2.14 µM in test [6].

As to `COc1ccc(C(=O)/C=C/c2ccc(O)c(Br)c2)c2c1C=CC(C)(C)O2`, the half-inhibitory concentration (IC50) in test [1], in test [2], in test [3], in test [4], in test [5] and in test [6] was greater than 10 µM each time.

As for `COc1ccc(C(=O)/C=C/c2cc(Cl)ccc2O)c2c1C=CC(C)(C)O2`, the IC50 in test [1] worked out at 6.64 µM; in test [2] it was 5.51 µM; in test [3], 6.27 µM; in test [4], 5.24 µM; in test [5], 4.97 µM; in test [6] it was 4.23 µM.

With `COc1cc(/C=C/C(=O)c2ccc(OC)c3c2OC(C)(C)C=C3)cc(OC)c1O`, the IC50 in test [1], in test [2], in test [3], in test [4], in test [5] and in test [6] was greater than 10 µM throughout.

With `COc1cccc(/C=C/C(=O)c2ccc(OC)c3c2OC(C)(C)C=C3)c1`, the half-inhibitory concentration (IC50) in test [1] was greater than 10 µM; in test [2] it was greater than 10 µM; in test [3], 9.36 µM; in test [4], greater than 10 µM; in test [5] it was greater than 10 µM; in test [6] it was greater than 10 µM.

Consider `COc1ccc(C(=O)/C=C/c2cccc(Cl)c2)c2c1C=CC(C)(C)O2`, for which the IC50 in test [1], in test [2], in test [3], in test [4], in test [5] and in test [6] was greater than 10 µM in each case.

With `COc1ccc(C(=O)/C=C/c2cccc(C(F)(F)F)c2)c2c1C=CC(C)(C)O2`, the half-inhibitory concentration (IC50) in test [1] was greater than 10 µM; in test [2], 7.85 µM; in test [3], 9.33 µM; in test [4] it was 9.71 µM; in test [5] it was 9.05 µM; in test [6], 7.87 µM.

Turning to `COc1ccc(C(=O)/C=C/c2cccc3ccccc23)c2c1C=CC(C)(C)O2`, the IC50 in test [1], in test [2], in test [3], in test [4], in test [5] and in test [6] was greater than 10 µM in each case.

Consider `COc1ccc(C(=O)/C=C/c2ccc(N3CCCC3)cc2)c2c1C=CC(C)(C)O2`, for which the IC50 in test [1] turned out to be 4.74 µM; in test [2], 6.18 µM; in test [3], 7.37 µM; in test [4], 8.59 µM; in test [5] it was 8.36 µM; in test [6], 7.15 µM.

Consider `COc1ccc(C(=O)/C=C/c2ccc(Cl)cc2)c2c1C=CC(C)(C)O2`, for which the IC50 in test [1], in test [2], in test [3], in test [4], in test [5] and in test [6] was greater than 10 µM in each case.

For the compound `COc1ccc(C(=O)/C=C/c2cccc([N+](=O)[O-])c2)c2c1C=CC(C)(C)O2`, the IC50 in test [1] was 2.83 µM; in test [2], 5.87 µM; in test [3], 9.72 µM; in test [4], 8.05 µM; in test [5], 4.26 µM; in test [6] it was 4.09 µM.

In the case of `CCOc1cc(/C=C/C(=O)c2ccc(OC)c3c2OC(C)(C)C=C3)ccc1O`, the half-maximal inhibitory concentration (IC50) in test [1], in test [2], in test [3], in test [4], in test [5] and in test [6] was greater than 10 µM throughout.

For the compound `COc1ccccc1/C=C/C(=O)c1ccc(OC)c2c1OC(C)(C)C=C2`, the IC50 in test [1], in test [2], in test [3], in test [4], in test [5] and in test [6] was greater than 10 µM throughout.

Regarding `COc1ccc(C(=O)/C=C/c2ccccc2)c2c1C=CC(C)(C)O2`, the IC50 in test [1], in test [2], in test [3], in test [4], in test [5] and in test [6] was greater than 10 µM in each case.

Turning to `COc1ccc(C(=O)/C=C/c2ccc([N+](=O)[O-])cc2)c2c1C=CC(C)(C)O2`, the IC50 in test [1] stood at 2.61 µM; in test [2] it was 7.77 µM; in test [3], 3.42 µM; in test [4] it was 8.88 µM; in test [5], 3.73 µM; in test [6] it was 3.52 µM.

Take `COc1ccc(C(=O)/C=C/c2ccc(O)cc2)c2c1C=CC(C)(C)O2`: the IC50 in test [1], in test [2], in test [3], in test [4], in test [5] and in test [6] was greater than 10 µM in each case.

As to `COc1ccc(C(=O)/C=C/c2ccc(C(F)(F)F)cc2)c2c1C=CC(C)(C)O2`, the 50% inhibitory concentration (IC50) in test [1], in test [2], in test [3], in test [4], in test [5] and in test [6] was greater than 10 µM each time.
